Assay results from ChEMBL document CHEMBL1123330, “Synthesis and antitumor activities of unsymmetrically substituted 1,4-bis[(aminoalkyl)amino]anthracene-9,10-diones and related systems” (1986).
≈ marks a conversion by molar mass, not a printed value.

The molecules below were run on L1210 (assay: In vitro inhibition of L1210 cell growth.). Conditions: Mus musculus, read-out: ID50 (the source's name).
Format: functional
In short: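 Murine L1210 leukemia cells grown in suspension in McCoy's 5A with 10% horse serum, glutamine, penicillin, streptomycin; 37 °C, 10% CO2. Compound in Me2SO added to 10^5 cells/tube to final 0.01, 0.1 and 10 μg/mL; 7 h continuous exposure.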

SMILES | IC50
COc1ccc(NCCNC(C)=O)c2c1C(=O)c1ccccc1C2=O | > 10 µg/mL
COc1ccc(NCCCCCNC(C)=O)c2c1C(=O)c1ccccc1C2=O | 9 µg/mL (≈ 23.7 µM)
COc1ccc(NCCCCNC(=O)OCc2ccccc2)c2c1C(=O)c1ccccc1C2=O | > 10 µg/mL
CN(C)CCCNc1ccc(NCCCCNC(=O)OCc2ccccc2)c2c1C(=O)c1ccccc1C2=O | 0.29 µg/mL (≈ 0.549 µM)
COc1ccc(NCCCCNC(C)=O)c2c1C(=O)c1ccccc1C2=O | > 10 µg/mL
COc1ccc(NCCCCN)c2c1C(=O)c1ccccc1C2=O | 1.8 µg/mL (≈ 5.55 µM)
COc1ccc(NCCN)c2c1C(=O)c1ccccc1C2=O | 2.5 µg/mL (≈ 8.44 µM)
CN(C)CCNc1ccc(NCCCCNC(=O)OCc2ccccc2)c2c1C(=O)c1ccccc1C2=O | 0.88 µg/mL (≈ 1.71 µM)
COc1ccc(NCCCNC(C)=O)c2c1C(=O)c1ccccc1C2=O | > 10 µg/mL

The remaining lines, values ahead:

IC50 | SMILES
0.0045 µg/mL (≈ 0.0118 µM) | CN(C)CCNc1ccc(NCCCCN)c2c1C(=O)c1ccccc1C2=O
0.03 µg/mL (≈ 0.071 µM) | CC(=O)NCCCCNc1ccc(NCCN(C)C)c2c1C(=O)c1ccccc1C2=O
0.4 µg/mL (≈ 0.979 µM) | CC(=O)NCCCNc1ccc(NCCN(C)C)c2c1C(=O)c1ccccc1C2=O
0.18 µg/mL (≈ 0.456 µM) | CN(C)CCCNc1ccc(NCCCCN)c2c1C(=O)c1ccccc1C2=O
2.3 µg/mL (≈ 5.27 µM) | CC(=O)NCCCCCNc1ccc(NCCN(C)C)c2c1C(=O)c1ccccc1C2=O
0.05 µg/mL (≈ 0.136 µM) | CN(C)CCNc1ccc(NCCCN)c2c1C(=O)c1ccccc1C2=O
2.8 µg/mL (≈ 9.02 µM) | COc1ccc(NCCCN)c2c1C(=O)c1ccccc1C2=O
2.05 µg/mL (≈ 5.2 µM) | CC(=O)NCCNc1ccc(NCCN(C)C)c2c1C(=O)c1ccccc1C2=O
